These results are taken from PubChem BioAssay AID624067 (The Scripps Research Institute Molecular Screening Center, 2012).

Where “and” joins values, the source holds several entries; their conditions need not be identical. Equal entries are not always repeated.

Sequence of Insulin-degrading enzyme (Homo sapiens) (P14735 whole entry, looked up): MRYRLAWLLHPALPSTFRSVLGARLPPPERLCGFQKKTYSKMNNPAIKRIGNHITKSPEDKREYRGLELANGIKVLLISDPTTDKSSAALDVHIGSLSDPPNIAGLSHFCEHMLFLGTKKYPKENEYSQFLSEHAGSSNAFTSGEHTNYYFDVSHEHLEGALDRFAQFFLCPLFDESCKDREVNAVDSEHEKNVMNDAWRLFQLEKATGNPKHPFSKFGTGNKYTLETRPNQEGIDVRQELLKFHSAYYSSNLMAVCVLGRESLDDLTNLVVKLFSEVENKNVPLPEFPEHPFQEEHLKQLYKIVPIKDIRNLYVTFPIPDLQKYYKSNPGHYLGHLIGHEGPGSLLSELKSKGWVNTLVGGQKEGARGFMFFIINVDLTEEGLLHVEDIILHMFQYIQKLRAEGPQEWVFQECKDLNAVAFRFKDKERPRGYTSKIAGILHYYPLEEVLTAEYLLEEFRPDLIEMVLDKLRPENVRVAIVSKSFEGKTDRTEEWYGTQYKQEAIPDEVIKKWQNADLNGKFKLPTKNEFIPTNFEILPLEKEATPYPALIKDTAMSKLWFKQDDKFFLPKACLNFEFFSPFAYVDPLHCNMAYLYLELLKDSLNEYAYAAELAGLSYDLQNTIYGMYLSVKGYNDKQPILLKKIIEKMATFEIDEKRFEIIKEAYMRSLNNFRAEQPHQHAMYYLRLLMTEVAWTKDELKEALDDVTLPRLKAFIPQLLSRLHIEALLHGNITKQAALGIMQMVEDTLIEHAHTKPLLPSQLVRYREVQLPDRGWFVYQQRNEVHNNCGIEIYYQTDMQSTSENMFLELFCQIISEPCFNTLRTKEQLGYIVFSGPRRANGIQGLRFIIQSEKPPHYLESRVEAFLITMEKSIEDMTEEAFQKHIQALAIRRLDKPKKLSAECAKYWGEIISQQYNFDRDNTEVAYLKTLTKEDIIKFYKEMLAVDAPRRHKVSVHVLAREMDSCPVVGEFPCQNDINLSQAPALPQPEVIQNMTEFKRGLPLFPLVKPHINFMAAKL

The experiment addresses Insulin-degrading enzyme (Homo sapiens) (UniProt P14735). The experiment is described as follows: WT IDE enzyme inhibition, cell-free – biochemical, fluorescence polarization, run by assay provider, counter-screen for IDE inhibitor project, late-stage follow-up (AID 624067). To be noted: recombinant IDE, FAbetaB cleavage. A digest of the protocol: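 Material: recombinant WT human IDE / Quantity: IDE 1 nM final / Also added: FAbetaB substrate 100 nM / Compound dosing: 10 semi-log points, top 100 µM / Incubation: reaction at 22 °C / Signal: fluorescence polarization (ex 485 nm, em 525 nm) after avidin/1,10-phenanthroline stop / Benchmarks: high control with reference IDE inhibitor Ii1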
For orientation: Polarisation of emitted light reports the rotation of a fluorescent probe.
As a reminder, the IC50 is the midpoint of a concentration-inhibition curve. As to `O=C(Nc1cccc(C(F)(F)F)c1)c1csc(-c2ccncc2)n1`, the half-inhibitory concentration (IC50) is 5.3 µM.

Take `O=c1c2ccccc2sn1-c1cc(S(=O)(=O)N2CCOCC2)ccc1N1CCOCC1`: the 50% inhibitory concentration (IC50) was 1.4 µM.

Take `Cc1cccc(-c2nnc(SCc3nc4ccccc4[nH]3)n2Cc2ccco2)c1`: the IC50 was 5.7 µM and 8.9 µM.

On to `Clc1cccc(-c2nnc(SCc3nc4ccccc4[nH]3)n2Cc2ccco2)c1`, for which the 50% inhibitory concentration (IC50) is 3.9 µM.

`COc1ccc(C(=O)N2CCN(C(=O)C3COc4ccccc4O3)CC2)cc1OC` (stereo not given): the IC50 is 1.9 µM and > 33 µM (inactive).
